Source: article PMC12139872 (bioRxiv, 2025)

Assays:
[1] = test system: MOLM-13; assay: Cytotoxicity of antioxidants; type: cell-based; settings: 72-hour treatment
Method in brief: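 Each antioxidant (GSH, GSSG, tocopherol, ascorbate) was dissolved in sterile water and applied alone to MOLM-13 cells.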

[2] = target: T1, human glutathione reductase (GSR) (Homo sapiens, UniProt P00390); assay: Differential scanning fluorometry; type: binding; settings: 5 μM GSR, 20 μM compound
T1 sequence (P00390 44-522): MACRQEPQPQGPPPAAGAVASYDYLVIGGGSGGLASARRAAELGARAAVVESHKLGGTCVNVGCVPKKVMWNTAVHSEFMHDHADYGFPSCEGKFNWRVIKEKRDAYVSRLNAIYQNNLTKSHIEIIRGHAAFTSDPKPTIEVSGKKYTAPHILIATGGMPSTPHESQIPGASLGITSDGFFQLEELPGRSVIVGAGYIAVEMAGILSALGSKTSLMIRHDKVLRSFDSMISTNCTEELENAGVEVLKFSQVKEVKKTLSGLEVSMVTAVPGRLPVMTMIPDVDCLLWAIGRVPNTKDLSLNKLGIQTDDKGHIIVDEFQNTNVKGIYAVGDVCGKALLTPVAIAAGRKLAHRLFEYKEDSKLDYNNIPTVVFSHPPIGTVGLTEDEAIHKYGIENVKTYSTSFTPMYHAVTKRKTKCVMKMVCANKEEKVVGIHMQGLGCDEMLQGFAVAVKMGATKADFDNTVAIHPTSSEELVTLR
Method in brief: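 Human GSR (5 µM final), compound (20 µM final) and 5X SYPRO Orange were combined in 20 mM HEPES pH 7.4, 100 mM NaCl, 1% DMSO. Controls: no protein, compound fluorescence, plate autofluorescence, plus 2-AAPA as positive control. Plates were heated from 25 to 95 °C at 1-min steps with FRET-channel readout. Tm was taken from the dRFU derivative, and significance was tested by Student's t-test.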

Row | Compound | concentrations at which antioxidant is toxic to MOLM-13 [1] | toxicity of exogenously supplemented antioxidant to MOLM-13 (in words) [1] | further results
1 | O=C1O[C@H]([C@@H](O)CO)C(O)=C1O [ascorbate] | > 15.63 µM | – | –
2 | CC(=O)NC(CSC(=S)Nc1ccc(NC(=S)SCC(NC(C)=O)C(=O)O)cc1)C(=O)O (centres unmarked) [Compound 2-AAPA, 2-AAPA] | – | – | change in melting temperature (Tm) of GSR [2]: significantly changed the melting temperature
3 | Cc1c(C)c2c(c(C)c1O)CC[C@@](C)(CCC[C@H](C)CCC[C@H](C)CCCC(C)C)O2 [tocopherol] | higher than 62.5 μM | – | –
4 | oxidized glutathione [GSSG] | – | not toxic | –
5 | N[C@@H](CCC(=O)N[C@@H](CS)C(=O)NCC(=O)O)C(=O)O [GSH, reduced glutathione] | – | not toxic | –
